Source: ChEMBL document CHEMBL1649279, “The final step of hygromycin A biosynthesis, oxidation of C-5''-dihydrohygromycin A, is linked to a putative proton gradient-dependent efflux” (Antimicrob Agents Chemother, 2009)
Converted amounts (≈) assume the structure as drawn.

Assays:
Escherichia coli [1] = assay: Inhibition of protein synthesis in Escherichia coli assessed as green fluorescent protein synthesis by coupled transcription-translation assay; assay type: functional, organism-based
Outline: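 E. coli lysate coupled transcription-translation with a GFP template, run with and without antibiotic at increasing concentrations. GFP measured by fluorescence scanning and native PAGE. Triplicates, expressed as percent of fluorescence without antibiotic.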

Escherichia coli [2] = assay: Antimicrobial activity against tolC deficient Escherichia coli by after 2 hrs; assay type: functional
Outline: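 ΔtolC E. coli grown in 200 μl LB at 37°C for 2 h across a range of antibiotic concentrations, read by A600. MIC is the lowest concentration giving 95% growth inhibition relative to an untreated culture.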

[3] = test system: Streptomyces hygroscopicus; assay: Activity at Streptomyces hygroscopicus recombinant N-terminal His-tagged Hyg26 reductase expressed in Escherichia coli BL21 (DE3)
Outline: (§1)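 His-tagged Hyg26, expressed in E. coli BL21-CodonPlus(DE3) and purified on Ni-NTA. Reductase kinetics: 800 ng enzyme, 50 mM phosphate pH 6 with 2 mM TCEP, 37°C, 15 min. NADH fixed at 60 mM with antibiotic 2–60 mM; for NADH, HA fixed at 20 mM with NADH 0.25–10 mM. DHHA-type product quantified by reverse-phase HPLC peak area. Duplicates averaged and fitted for kinetic parameters.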

[4] = test system: Streptomyces hygroscopicus; assay: Ratio of Kcat to Km for Streptomyces hygroscopicus recombinant N-terminal His-tagged Hyg26 reductase expressed in Escherichia coli BL21 (DE3); outline: as §1
[5] = test system: Streptomyces hygroscopicus; assay: Antimicrobial activity against hyg28 deficient Streptomyces hygroscopicus SCH30 by after 48 hrs by agar plate dilution method; assay type: functional; details: SCH30, 48 h
Outline: (§2)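 Spores plated on yeast extract malt extract agar containing a series of HA concentrations, incubated 48 h at 30°C, then scored for growth. MIC taken as the lowest HA concentration preventing visible growth of at least 95% of CFU.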

Streptomyces lividans = assay: Antimicrobial activity against Streptomyces lividans by after 48 hrs by agar plate dilution method; assay type: functional; outline: as §2
[6] = test system: Streptomyces hygroscopicus; assay: Antimicrobial activity against hyg20 deficient Streptomyces hygroscopicus SCH30 by after 48 hrs by agar plate dilution method; assay type: functional; details: SCH30, 48 h; outline: as §2
[7] = test system: Streptomyces hygroscopicus; assay: Antimicrobial activity against wild type Streptomyces hygroscopicus by after 48 hrs by agar plate dilution method; assay type: functional; outline: as §2
[8] = test system: Streptomyces hygroscopicus; assay: Antimicrobial activity against hyg19-hyg20-hyg21 deficient Streptomyces hygroscopicus SCH30 by after 48 hrs by agar plate dilution method; assay type: functional; details: SCH30, 48 h; outline: as §2
[9] = test system: Streptomyces hygroscopicus; assay: Antimicrobial activity against hyg19 deficient Streptomyces hygroscopicus SCH30 by after 48 hrs by agar plate dilution method; assay type: functional; details: SCH30, 48 h; outline: as §2

| SMILES | IC50 (Escherichia coli [1]) [nM] | IC90 (Escherichia coli [1]) [nM] | MIC (Escherichia coli [2]) [µg/mL] | Km [3] [mM] | kcat [3] [s⁻¹] | kcat/Km [4] [×10³ /M/s] | MIC [5] [µg/mL] | MIC (Streptomyces lividans) [µg/mL] | MIC [6] [µg/mL] | MIC [7] [µg/mL] | MIC [8] [µg/mL] | MIC [9] [µg/mL] |
| --- | --- | --- | --- | --- | --- | --- | --- | --- | --- | --- | --- | --- |
| C/C(=C\c1ccc(O[C@@H]2O[C@H](C(C)O)[C@@H](O)[C@@H]2O)c(O)c1)C(=O)N[C@@H]1[C@H](O)[C@@H](O)[C@H]2OCO[C@H]2[C@@H]1O (stereo partly drawn) | 300 | 1500 | 20 (≈ 38.9 µM) | – | – | – | – | – | – | – | – | – |
| C/C(=C\c1ccc(O[C@@H]2O[C@H](C(C)O)[C@@H](O)[C@@H]2O)c(O)c1)C(=O)N[C@@H]1[C@H](O)[C@@H](O)[C@@H](O)[C@@H](O)[C@@H]1O (stereo partly drawn) | 2700 | 14100 | 150 (≈ 299 µM) | – | – | – | – | – | – | – | – | – |
| CO[C@@H]1[C@H](O)[C@@H](O)[C@@H](NC(=O)/C(C)=C/c2ccc(O[C@@H]3O[C@H](C(C)O)[C@@H](O)[C@@H]3O)c(O)c2)[C@@H](O)[C@@H]1O (stereo partly drawn) [5'-DIHYDROMETHOXYHYGROMYCIN A] | 7400 | 50000 | 150 (≈ 291 µM) | – | – | – | – | – | – | – | – | – |
| CC(=O)[C@H]1O[C@@H](Oc2ccc(/C=C(\C)C(=O)N[C@@H]3[C@H](O)[C@@H](O)[C@@H](O)[C@@H](O)[C@@H]3O)cc2O)[C@@H](O)[C@@H]1O [DESMETHYLENEHYGROMYCIN A] | 320 | 1000 | 150 (≈ 300 µM) | 63.6 | 31.7 | 0.9 | – | – | – | – | – | – |
| CC(=O)[C@H]1O[C@@H](Oc2ccc(/C=C(\C)C(=O)N[C@@H]3[C@H](O)[C@@H](O)[C@H]4OCO[C@H]4[C@@H]3O)cc2O)[C@@H](O)[C@@H]1O [HYGROMYCIN A] | 180 | 250 | 10 (≈ 19.6 µM) | 5.8 | 5.1 | 1 | 300 (≈ 587 µM) | 20 (≈ 39.1 µM) | 300 (≈ 587 µM) | 400 (≈ 782 µM) | 75 (≈ 147 µM) | 400 (≈ 782 µM) |
| CO[C@@H]1[C@H](O)[C@@H](O)[C@@H](NC(=O)/C(C)=C/c2ccc(O[C@@H]3O[C@H](C(C)=O)[C@@H](O)[C@@H]3O)c(O)c2)[C@@H](O)[C@@H]1O [METHOXYHYGROMYCIN A] | 500 | 2000 | 150 (≈ 292 µM) | 19.8 | 15.5 | 0.9 | – | – | – | – | – | – |
